This is one part of a sample in which hits are shown more often than they occur.
HCT116 PTEN-null = suppresses growth of cells with PTEN deletion. HCT116 PTEN-null viability, CellTiter-Glo, 60 h; active compounds read low. viability, % at 10 µM. 140,000 compounds, 1.2% hits. AID 827;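 active = viability at or below a set limit, 4 SD under the median of all tested compounds, cut at about 3.7% in these data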;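 note: PTEN knockout HCT116 line with beta catenin targeted HCT116 as companion control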
HUVEC inhibit = human endothelial cell proliferation inhibition. HUVEC proliferation, CellTiter-Glo luminescence, 72 h; active compounds read low. viability, % at 10 µM (by protocol). 86,000 compounds, 1.1% hits. AID 648;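 active = viability at or below 30%; inactive = viability above 30%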;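 note: 100% = median luminescence of DMSO-only cell control wells on each plate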
H69AR growth 86K = blocks growth of human H69AR lung tumor cells; H69AR lung tumor viability, ATP luminescence, 72 h; active compounds read low; viability, % at 10 µM; 85,000 compounds, 6% hits; AID 598;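 active = viability at or below 40%; inactive = viability above 40%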;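 note: multidrug resistant small cell line overexpressing MRP-1 efflux transporter; 100% = mean luminescence of untreated control wells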
HCT116 bCat-KO = beta-catenin-lacking colon tumor cell growth suppression; HCT116 beta-catenin knockout viability, CellTiter-Glo, 60 h; active compounds read low; viability, % at 10 µM; 140,000 compounds, 1.5% hits; AID 818;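 active = viability at or under a set limit, the compound median less 4 SD, cut at about 6% in these data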;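 note: 0% = Hyamine 1622 control at 20 µM and 100% = untreated cell control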
Fibroblast inh = blocks proliferation of human lung fibroblasts; LL 47 human lung fibroblast viability, ATP luminescence; active compounds read low; AID 719; 85,000 compounds, 1.1% hits; viability, % at 10 µM;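 active = viability at or below 50% in the single dose screen; inactive = viability above 50%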;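 note: compound exposure lasted 72 h before the ATP readout; 100% = median luminescence of untreated cell-only wells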
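Material: Human LL 47 lung fibroblast cells | Input: 1,150 cells/well | Buffer or medium: IMEM plus 15% FBS | Compound dosing: 0.1% DMSO in all compound wells | Times: Overnight cell rest, 72 h compound treatment at 37 °C | Signal: CellTiter-Glo luminescence measuring cellular ATP | Measure: % viability versus median cells-only luminescence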
Active calls of the source: *; · = not tested or not shown.

SMILES	HCT116 PTEN-null	HUVEC inhibit	H69AR growth 86K	HCT116 bCat-KO	Fibroblast inh
CC1(C)Cc2nc3sc4c(SCC(=O)NCc5ccccc5)ncnc4c3cc2CO1	·	50	0.7*	12	55
Cc1ccsc1C(=O)Nc1cccc(S(=O)(=O)N(C)C)c1	93	·	·	98	·
O=C(Cn1cnc2c(cnn2-c2ccc(F)cc2)c1=O)N1CCCc2ccccc21	61	105	94	51	96
Fc1ccc(Br)cc1C1C=C(c2cccnc2)Nc2ncnn21 (centres undefined)	30	66	25*	33	96
O=c1[nH][nH]c(-c2ccccc2O)c1C(C[N+](=O)[O-])c1ccccc1 (centres undefined)	4	·	·	5.7*	·
CCOC(=O)C1CCCN(S(=O)(=O)c2cn(C)c(=O)n(C)c2=O)C1 (centres undefined)	84	89	97	87	93
CCOC(=O)c1c(C)[nH]c(C(=O)CSc2nnc(-c3ccncc3)n2CC)c1C	102	·	·	99	·
c1ccc(CN2CCN(C3=Nc4cccc5cccc3c45)CC2)cc1	13	37	35*	14	89
COc1ccc(S(=O)(=O)CCC(=O)Nc2ccc(OC)cc2OC)cc1	92	94	84	92	97
Cc1ccc(NC(=S)NNC(=O)CSc2nnc(-c3ccc(Cl)cc3)n2C2CCCCC2)cc1	82	·	·	86	·
CCOc1nc(Nc2ccc(OC)c(Cl)c2)nc(OCC)n1	84	90	36*	91	92
COc1ccc(N2CCN(CC(O)c3c[nH]c4ccc(OC)cc34)CC2C)cc1 (centres undefined)	59	94	35*	58	77
O=C(NCc1cccnc1)/C(=C/c1ccc(-c2cccc(Cl)c2)o1)S(=O)(=O)c1ccccc1	1.6*	·	·	1.8*	·
O=C(N/N=C/c1c[nH]c2ccccc12)c1cc(-c2ccc(-c3ccccc3)cc2)n[nH]1	1.3*	·	·	1.1*	·
COc1ccc(-c2coc3cc4oc(=O)c5ccccc5c4cc23)cc1F	6	·	·	4.5*	·
Cc1nc(N)sc1C(=O)N/N=C/c1c[nH]c2ccccc12	40	·	·	43	·
COC(=O)Nc1ccc2c(c1)N(C(=O)CCN1CCN3CCCC3C1)c1ccccc1CC2 (centres undefined)	93	·	·	101	·
Cc1ccc(S(=O)(=O)Oc2ccc(/C=C(/NC(=O)c3ccccc3)C(=O)Nc3ccccc3)cc2)cc1	94	82	32*	86	104
CCOc1cc(C=O)ccc1OS(=O)(=O)c1ccc(NC(C)=O)cc1	85	·	·	91	·
CCOc1ccc(NC(=O)Nc2cc(OCC(F)(F)F)cc(OCC(F)(F)F)c2)cc1	17	·	·	41	·
O=C(CSc1nc2ccccc2s1)N1CCCCC1	110	104	76	88	114
CCN1CCCC1CNC(=O)c1nn(-c2ccc(C)cc2)c(=O)c2c1c1ccccc1n2C (centres undefined)	·	25*	48	·	46*
Cc1ccc(C)c(N2CCN(c3nc4ccccc4c(=O)n3Cc3ccccc3)CC2)c1	47	100	81	48	87
Cn1cc(/C=N/n2cnc3sc4c(c3c2=O)CCCC4)c2ccccc21	55	78	26*	63	90
CC(=O)Nc1ccc2c(c1)C(=O)c1ccccc1C2=O	70	·	·	79	·
SMILES	HCT116 PTEN-null	HUVEC inhibit	H69AR growth 86K	HCT116 bCat-KO	Fibroblast inh
CC(NCc1ccc(-c2ccccc2)cc1)C(O)c1ccccc1 (centres undefined)	6	·	·	2.8*	·
CC(C)Nc1nc(Cl)nc(NN(C)c2nc(N(C)C)nc(N(C)C)n2)n1	88	·	·	86	·
Oc1c(N=Nc2ccccn2)ccc2ccccc12	2.0*	·	·	1.8*	·
Clc1ccc(/C=N/Nc2nc(Cl)nc3ccccc23)cc1	80	·	·	88	·
CCn1c(C)nc2cc(C(=O)OC(C(F)(F)C(F)F)C(F)(F)C(F)F)ccc21	102	83	95	96	103
O=C(c1nn2c(C(F)(F)F)cc(-c3ccco3)nc2c1Br)N1CCCc2ccccc21	80	65	39*	66	46*
C/C(CCC12CC3CC(CC(C3)C1)C2)=N\NC(N)=S	52	66	13*	31	73
CCOc1ccc(NS(=O)(=O)c2ccc3[nH]cc(C(=O)N(CC)CC)c(=O)c3c2)cc1	86	110	108	86	101
CC(=O)N1N=C(c2ccc(C)o2)CC1c1ccc(Br)cc1 (centres undefined)	97	·	·	102	·
N=c1c(C(=O)NCc2ccco2)cc2c(=O)n3ccccc3nc2n1Cc1ccccc1	45	79	46	55	91
CCCCOCCCNc1ncnc2c1[nH]c1ccccc12	14	71	39*	13	91
Cc1[nH]nc(N=CC2=C(O)CC(c3ccco3)CC2=O)c1-c1ccc(Cl)cc1 (centres undefined)	86	87	22*	82	97
O=C(NNC(=S)NC(=O)c1ccccc1[N+](=O)[O-])c1ccccc1	68	73	25*	58	92
Cc1ccc(NCC(=O)N/N=C\C(Br)=C\c2ccccc2)cc1	2.7*	100	74	2.6*	100
Fc1cccc2sc(N3CCCCC3)nc12	89	102	109	95	114
CCCCN(C)CCCNC(=O)CCn1nc(-c2ccccc2)ccc1=O	105	93	97	101	107
Cc1cc(=O)oc2ccc(OCC(=O)N3CCC(C)CC3)cc12	114	102	82	106	94
CCC(=O)NCCc1nc2ccccc2n1Cc1ccccc1	101	95	94	106	94
N#CC(C(=O)Nc1ccccc1)=C1CCCCC1	100	104	103	102	102
O=C(NN=C1CCN(Cc2ccccc2)CC1)c1ccccc1	99	·	·	94	·
CC1CCCCN1S(=O)(=O)c1ccc(S(=O)(=O)N2CCN(c3ccccc3)CC2)cc1 (centres undefined)	63	51	49	75	64
CCn1nnnc1SCC(=O)Nc1cccc(C)n1	98	103	90	119	97
COc1ccc(-c2noc(CSc3nnc(Cc4ccccc4)n3-c3ccc(Cl)cc3)n2)cc1	69	74	13*	76	103
CC1CCCCC1NS(=O)(=O)c1ccc(-n2cnnn2)cc1 (centres undefined)	101	108	96	94	103
CC1(C(=O)NC(=S)N(Cc2ccccc2)c2ccccn2)CC1(Cl)Cl (centres undefined)	107	·	·	100	·
SMILES	HCT116 PTEN-null	HUVEC inhibit	H69AR growth 86K	HCT116 bCat-KO	Fibroblast inh
CCOC(=O)C1C(=O)C=C(c2cccc(NS(C)(=O)=O)c2)CC1c1ccco1 (centres undefined)	68	69	37*	70	86
COc1cccc(C(=O)Nc2nc3ccccc3[nH]2)c1	81	68	32*	75	60
CCN(CC)c1ccc(/C=c2/sc3nnc(-c4ccccc4C)n3c2=O)cc1	102	68	20*	100	88
CCOc1ccc(C(=O)NC(=S)Nc2ncccc2C)cc1[N+](=O)[O-]	3.3*	·	·	2.8*	·
OCc1nnc2c3ccccc3c(-c3ccccc3)nn12	97	96	66	93	100
CC1(C)Cc2nc3sc4c(N(CCO)CCO)ncnc4c3cc2CO1	91	·	·	98	·
Cc1ccc(OCC(=O)NNC(=O)CCC(=O)Nc2ccc(C)cc2C)cc1	105	·	·	94	·
